# Sampled rows, rich in hits. Any-hit rate of the full collection: about 2.6%.
# miR-122 sensor: miR-122 inhibition in Huh7 cells; activation (reporter increase), % at 12.5 µM; 340,000 compounds, 0.3% hits; AID 602342; Huh7 miR-122 Renilla luciferase sensor, 48 h; neutral wells = 0, positive control = 100;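 active = mean replicate activation score at least 90 and every replicate individually at or above 90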;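 note: higher luciferase means less miR-122 activity so hits act as miR-122 inhibitors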
# FN deposit inh: fibronectin deposition inhibition | AH1F fibroblasts, Alexa488-fibronectin deposition fluorescence, overnight | inhibition, % at 12.6 µM | 350,000 compounds, 0.086% hits;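 active = mean inhibition across replicates of 30% or more, regardless of how many single replicates reach that level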;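 note: positive control wells lacked labelled fibronectin entirely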
#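 test system = AH1F fibroblasts assembling fluorescent fibronectin matrix | quantity = 10000 AH1F cells per well | buffer or medium = DMEM plus 2% serum, read in PBS | doses = single dose, pinned | incubation = 1 h cell attachment, overnight exposure to compound and label | detection = fluorescence at 485 nm excitation, 525 nm emission | read-out basis = inhibition from reduced deposited-fibronectin fluorescence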
# Vif imaging: HIV Vif inhibition; HEK293T cells, Vif self-association by quenched fluorescence, imaging, 24 h; inhibition, % at 7.49 µM; 340,000 compounds, 0.35% hits; AID 602346; in the data active = inhibition above about 50%, passing the limit was not always enough
# HIV Env fusion: blocks HIV Env-driven cell-cell fusion; HeLa-JRFL Env/CEM21 cell fusion, luciferase; 360,000 compounds, 1.1% hits; inhibition, % at 12.3 µM; AID 651610;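 active = mean replicate inhibition score of at least 50 and every replicate individually at or above 50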;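 note: 0% = plate neutral controls and 100% = maraviroc near 300 nM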
# rRNA inh HTS: inhibitors of bacterial rRNA selective over humanized ribosomes | E. coli WT GFP vs humanized-ribosome RFP mutants, fluorescence, 24 h; stronger effect = lower value; DMSO median 0, no signal -100 | GFP signal change (wild-type ribosome), % (test concentration not listed) | 350,000 compounds, 1.6% hits | AID 720706;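 active = significant combined selectivity score with lowered wild-type GFP, culture density cut under 30%, mutant RFP and density less affected; inactive = any of these conditions unmet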
# S100A4 inh HTS: blocks human S100A4 binding to myosin IIA peptide. inhibition, % at 10.7 µM. AID 652163. 360,000 compounds, 0.14% hits. S100A4/TAMRA-MyoIIA peptide fluorescence polarization. P26447;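 active = mean inhibition of at least 70% across replicates, with every replicate also reaching that level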
# Target sequence (P26447 whole entry, looked up): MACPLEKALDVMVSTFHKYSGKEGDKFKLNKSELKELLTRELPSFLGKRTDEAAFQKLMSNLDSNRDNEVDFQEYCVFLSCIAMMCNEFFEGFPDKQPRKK
#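 Test system: S100A4 monomer protein. Medium: HEPES buffer with Ca2+, pH 7.2. Reagent: fluorescent myosin IIA peptide, 5 nM. Compound dosing: single-point compound testing. Timing: 5 min between mix addition and reading. Benchmarks: DMSO neutral and TFP positive wells.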
# The depositor's hits bear a star; i = inactive; ? = inconclusive; · = no result given; + = active, no number; [ ] = dose if it differs, or a comment.
SMILES,miR-122 sensor,FN deposit inh,Vif imaging,HIV Env fusion,rRNA inh HTS,S100A4 inh HTS
CC(C)(C)C1CCC2(CC1)SCC(=O)N2c1ccccc1 (stereo not given),-4,·,1,·,4,4
CC(C)(C)NC(=O)COC(=O)c1snc(C(=O)NC2CCCCC2)c1N,-13,-14,-42,101*,·,·
CCOc1ccc(N2C(=O)Nc3ccccc3C2(O)C(=O)NCc2ccc3c(c2)OCO3)cc1 (stereo not given),171*,4,4,-43,·,·
CCC(C)(C)C(=O)O[C@H]1C[C@@H](C)C=C2C=C[C@H](C)[C@H](CC[C@@H]3C[C@@H](O)CC(=O)O3)[C@H]21,-12,6,5,67*,·,1
C[C@H](CO)N1C[C@H](C)[C@@H](CN(C)Cc2ccc(C(F)(F)F)cc2)Oc2ccc(NC(=O)CCCCCC(=O)Nc3ccccc3N)cc2C1=O,·,·,·,·,-2,-3
C[C@H]1CCCCO[C@H](CN(C)C(=O)Nc2ccc(C(F)(F)F)cc2)[C@@H](C)CN([C@@H](C)CO)C(=O)c2cc(NC(=O)Nc3ccccc3)ccc2O1,-5[16.7 µM],-10,·,64*[16.7 µM],4,-12
CO[C@@H]1CN(C)C(=O)c2cc(NC(=O)Nc3ccc(Cl)cc3)ccc2OC[C@H](C)N(C)C[C@H]1C,·,-4,·,60*[16.7 µM],-5,·
C=CCN=C1NN=C(c2cc(C)n(CCOC)c2C)CS1,·,2,-12,75*,7,-4
COCC(=O)N(C)C[C@H]1Oc2ncc(C#CC3(O)CCCC3)cc2C(=O)N([C@@H](C)CO)C[C@H]1C,5[16.7 µM],-11,·,11[16.7 µM],3,-14
C[C@H](CO)N1C[C@H](C)[C@H](CN(C)Cc2ccc(C(F)(F)F)cc2)OCCCC[C@H](C)Oc2ccc(NC(=O)Nc3ccc4c(c3)OCO4)cc2C1=O,4[16.7 µM],·,·,69*[16.7 µM],-1,9
O=C(CSc1nnc(-c2ccc(Br)cc2)o1)Nc1cccc(C(=O)O)c1,-1,·,1,88*,-1,1
C/C(N)=C(/C#N)C(=O)COC(=O)c1ccccc1C(=O)c1ccc(C)cc1,·,8,7,10,-21*,1
Cc1c(CCC(=O)NCC(=O)O)c(=O)oc2cc3occ(-c4ccccc4)c3cc12,-4,-4,9,10,-20*,0
Cc1cccc(N2CCc3c2nc2ccc(Br)cc2c3N)c1,8,·,·,·,-49*,2
O=C(C[C@H]1CC[C@@H]2[C@H](COC[C@@H](O)CN2S(=O)(=O)c2ccccc2F)O1)NCc1ccccc1Cl,-2[16.7 µM],0,·,·,-2,8
CC(=O)N1CCN(S(=O)(=O)c2ccc(C)cc2)C1c1ccc(N(C)C)cc1 (stereo not given),-17,-1,3,-16,·,·
CC(=NNC(=O)c1ccncc1)c1ccccc1O,1,8,-2,31,-30*,-4
CC(NC(=O)N(Cc1ccccc1)Cc1ccc2c(c1)OCO2)(C(F)(F)F)C(F)(F)F,-6,-5,83*,15,·,·
O=C1NC[C@@H](CCCCN2C[C@H](Cc3ccccc3)N(CCc3ccc(O)cc3)C(=O)C2=O)N(CC2CCCCC2)C1=O,·,4,·,-7,-6,15
CN(Cc1nc2ccccc2n1C)S(=O)(=O)c1ccc(Cl)cc1,2,·,50*,·,·,·
COc1ccc(C#Cc2cnc3c(c2)C(=O)N([C@@H](C)CO)C[C@@H](C)[C@@H](CN(C)C(=O)CN(C)C)O3)cc1,-4[16.7 µM],14,·,2[16.7 µM],8,-11
CCOc1ccc(-c2c(C(=O)N/N=C/c3cccs3)nnn2-c2nonc2N)cc1,-1,7,82*,7,0,5
O=S(=O)(c1ccccc1)c1cnn(-c2ccccc2)c1-c1ccc(F)cc1,18,·,-1,?,·,·
CC(C)(C)[S@@](=O)N1Cc2cc(C(=O)NCc3ccccc3F)nc(-c3cccc(-c4ccncc4)c3)c2[C@H]1CCO,·,24,·,3[16.7 µM],-6,-32
CSc1ccc(CN(C)CC(=O)NCCc2ccccc2)cc1,·,3,69*,5,-12,-2
SMILES,miR-122 sensor,FN deposit inh,Vif imaging,HIV Env fusion,rRNA inh HTS,S100A4 inh HTS
COc1cccc2c1C(=O)c1c(O)c3c(c(O)c1C2=O)C[C@](O)(C(C)=O)C[C@H]3O[C@@H]1C[C@@H](N)[C@@H](O)[C@@H](C)O1,-31,6,-5,-293,·,+
O=[N+]([O-])c1ccc(NC(=S)NCc2ccncc2)cc1,·,17,-2,19,-28*,0
C[C@H](CO)N1C[C@H](C)[C@H](CN(C)S(=O)(=O)c2ccccc2)Oc2ccc(NC(=O)Nc3ccc4c(c3)OCO4)cc2CC1=O,-2[16.7 µM],3,·,75*[16.7 µM],2,7
COc1cc2c3c([nH]c2cc1F)C(=O)NCC3,·,-10,i,59*,12,0
CC(=O)c1ccc(N2CCN(C(=O)c3cc4c(-c5ccccc5F)nn(C)c4s3)CC2)cc1,-5,0,-24,66*,-1,4
C[C@H]1CCCCO[C@H](CN(C)C(=O)Cc2ccccc2)[C@@H](C)CN([C@@H](C)CO)C(=O)c2cc(NC(=O)Nc3ccc(F)cc3)ccc2O1,-12[16.7 µM],·,·,31[16.7 µM],0,-8
CC(C)N(C(=O)[C@H]1C[C@H](CC(=O)NCCN2CCOCC2)C(=O)N2CCc3c([nH]c4cc(CCC(=O)N(C)C)ccc34)[C@]12C)C(C)C,·,-3,103*,13,4,1
CC(=O)Nc1ccc2c(c1)C(=O)N(C)C[C@@H](C)[C@@H](CN(C)C(C)=O)O2,·,-3,·,·,-1,·
c1ccc(CSc2nnc([C@@H]3CCCN3)o2)cc1,-5,9,-18,94*,·,·
C[C@H]1CN([C@@H](C)CO)C(=O)c2cccc(NC(=O)C3CCCCC3)c2O[C@@H]1CN(C)S(=O)(=O)c1cccs1,12[16.7 µM],·,·,3[16.7 µM],-2,-9
CCC(=O)N1C[C@@H](C)[C@@H](OC)CN(C)C(=O)c2ccc(NC(=O)Nc3cccc(F)c3)cc2OC[C@H]1C,6[16.7 µM],-11,·,·,-4,-16
COc1ccc(C(CNC(=O)c2ccc(Cl)c(S(=O)(=O)N3CCCC3)c2)N2CCCC2)cc1 (stereo not given),1,14,3,-7,14,-4
COC(=O)CCC(=O)NC(=S)Nc1sc(C)c(C)c1C(N)=O,·,6,24,-13,·,·
C[C@H](CO)N1C[C@H](C)[C@H](CN(C)Cc2ccc(Oc3ccccc3)cc2)Oc2ccc(NC(=O)Nc3ccc4c(c3)OCO4)cc2CC1=O,-8[16.7 µM],·,·,10[16.7 µM],-4,-8
CC(=O)N(C)C[C@@H]1Oc2ncc(-c3cccnc3)cc2C(=O)N([C@@H](C)CO)C[C@@H]1C,-3[16.7 µM],-4,·,1[16.7 µM],-2,14
O=C(C[C@@H]1CC[C@@H]2[C@H](COC[C@@H](O)CN2C(=O)c2ccccc2F)O1)NCc1ccccc1,8[16.7 µM],-3,·,·,2,-48
COCC#Cc1cnc2c(c1)C(=O)N([C@H](C)CO)C[C@@H](C)[C@@H](CN(C)S(=O)(=O)c1ccccc1)O2,1[16.7 µM],0,·,1[16.7 µM],2,-14
O=C(C[C@@H]1C[C@H]2c3cc(NC(=O)c4cccnc4)ccc3O[C@H]2[C@H](CO)O1)NCc1ccccn1,4[16.7 µM],·,·,0[16.7 µM],5,-12

# From PubChem
